Paper PMC9826239 (Angewandte Chemie (International Ed. in English), 2022)
Residues, ends and D or L forms follow the SMILES beside them. *: point of attachment. X1 = [N-]=[N+]=NCCOCCOCCOCCOCC(=O)*

Tests used:
[1] = Water solubility of peptides; type: physicochemical; conditions: after HPLC purification; qualitative
[2] = target: T1, E-selectin (Homo sapiens, UniProt P16581); assay: SPR direct binding to E-selectin-functionalized sensor chip
T1 sequence (P16581 22-610): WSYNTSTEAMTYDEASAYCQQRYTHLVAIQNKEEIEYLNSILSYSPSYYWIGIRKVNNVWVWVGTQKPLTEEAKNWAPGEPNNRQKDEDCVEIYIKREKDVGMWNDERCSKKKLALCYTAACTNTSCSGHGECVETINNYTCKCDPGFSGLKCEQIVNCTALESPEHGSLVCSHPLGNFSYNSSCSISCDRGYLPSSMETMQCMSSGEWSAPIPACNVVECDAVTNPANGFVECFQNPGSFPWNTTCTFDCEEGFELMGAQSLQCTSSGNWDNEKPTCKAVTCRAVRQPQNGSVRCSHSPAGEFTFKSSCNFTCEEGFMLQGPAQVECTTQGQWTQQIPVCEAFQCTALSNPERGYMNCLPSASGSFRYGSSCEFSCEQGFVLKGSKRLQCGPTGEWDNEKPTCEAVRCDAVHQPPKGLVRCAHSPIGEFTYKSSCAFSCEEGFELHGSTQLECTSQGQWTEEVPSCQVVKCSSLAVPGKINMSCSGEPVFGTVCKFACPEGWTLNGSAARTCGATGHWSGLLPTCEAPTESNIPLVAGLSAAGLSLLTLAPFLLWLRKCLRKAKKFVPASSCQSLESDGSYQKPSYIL

[3] = system: E-selectin on HUVEC cells; type: cell-based, human; conditions: 10 μM in HKR pH 7.4, 30 min; 10 ng/mL TNFα for 12 h; heparin/HKR washes
Method in brief: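 Human umbilical vein endothelial cells (HUVEC) were cultured as two parallel sets, with or without TNFα, to induce E‑selectin overexpression. Both sets were incubated for 30 min with 10 μM rhodamine‑labelled peptide/[60]fullerene conjugate (binding peptide or non‑binding control sequence). Cells were then washed thoroughly with heparin and HKR buffer and imaged by live‑cell confocal microscopy.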

Row | Molecule | water solubility [1] | Kd [2] | further results
1 | CC[C@H](C)[C@H](N)C(=O)N[C@@H](CCC(=O)O)C(=O)N[C@@H](CC(C)C)C(=O)N[C@@H](CC(C)C)C(=O)N[C@@H](CCC(N)=O)C(=O)N[C@@H](C)C(=O)N[C@@H](CCCNC(=N)N)C(=O)N[C@@H](CCCCNC(=O)COCCOCCOCCOCCN=[N+]=[N-])C(N)=O [P1, IELLQARK‐(PEG)4‐N3] (H-IELLQARK(X1)-NH2) | excellent purity and water solubility | 0.0516 mM | 
2 | CC[C@H](C)[C@H](NC(=O)COCCOCCOCCOCCN=[N+]=[N-])C(=O)N[C@@H](CCC(=O)O)C(=O)N[C@@H](CC(C)C)C(=O)N[C@@H](CC(C)C)C(=O)N[C@@H](CCC(N)=O)C(=O)N[C@@H](C)C(=O)N[C@@H](CCCNC(=N)N)C(N)=O [P2, N3‐(PEG)4‐IELLQAR] (X1-IELLQAR-NH2) | excellent purity and water solubility | 2.95 mM | 
3 | C60-(IELLQARK)12 [F1] |  |  | dissociation behaviour in SPR sensorgrams ([2]; (12.5-0.78) μM, t>240 s, initial fast then extremely slow dissociation phase): two‐phase dissociation process; affinity increase relative to its monomeric counterpart ([2]; F1 vs monomeric peptide, E-selectin SPR): up to 3 orders of magnitude; affinity enhancement (β) factor ([2]; multivalent effect of F1, twelve peptide units, SI section 6.5, eq. 3): 71
4 | C60-(ISELRSE)12 [FC] |  |  | cell fluorescence, TNFα-treated HUVEC cells, confocal microscopy [3]: residual fluorescence
